In ChEMBL document CHEMBL1828541, “New aporphinoid 5-HT2A and α1A antagonists via structural manipulations of nantenine” (Bioorg Med Chem, 2011):

What was measured:
Type in all cases: functional, cell-based
[1] = target: T1, Alpha-1A adrenergic receptor (Homo sapiens) (UniProt P35348); assay: Antagonist activity at human alpha1A receptor assessed as inhibition of intracellular calcium mobilization by FLIPR assay
T1 sequence (whole entry): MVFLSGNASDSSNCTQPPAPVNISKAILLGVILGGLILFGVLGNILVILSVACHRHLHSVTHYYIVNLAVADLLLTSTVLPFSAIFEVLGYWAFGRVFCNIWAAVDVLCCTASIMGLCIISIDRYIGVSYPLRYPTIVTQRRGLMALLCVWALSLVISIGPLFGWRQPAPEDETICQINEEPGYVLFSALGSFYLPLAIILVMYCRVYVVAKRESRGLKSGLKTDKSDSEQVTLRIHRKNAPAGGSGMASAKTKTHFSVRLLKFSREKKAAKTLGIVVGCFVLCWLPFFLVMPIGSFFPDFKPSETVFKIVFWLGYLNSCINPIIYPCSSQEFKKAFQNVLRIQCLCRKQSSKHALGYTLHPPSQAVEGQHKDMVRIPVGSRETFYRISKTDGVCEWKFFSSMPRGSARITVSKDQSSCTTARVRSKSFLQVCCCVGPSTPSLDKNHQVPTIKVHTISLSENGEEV
Outline: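 Human α1A-adrenergic receptor, FLIPR Tetra calcium-mobilization assay with a calcium-sensitive fluorescent dye. Ke was derived from agonist concentration-response EC50 shifts by a single antagonist concentration, using Ke = [L]/(DR-1) as for the 5-HT2A set.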

[2] = target: 5-hydroxytryptamine receptor 2A (Homo sapiens) (UniProt P28223); assay: Antagonist activity at human 5-HT2A receptor assessed as inhibition of intracellular calcium mobilization by FLIPR assay
Outline: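 FLIPR Tetra calcium-dye assay at human 5-HT2A. Compounds without intrinsic activity that inhibited the fluorescence rise to the EC80 of 5-HT by at least 50% at 10 μM went on to Ke determination. For this, an 8-point half-log 5-HT concentration-response curve was run with and without a single antagonist concentration. Ke = [L]/(DR-1), where DR = A'/A (ratio of 5-HT EC50s).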

[3] = target: 5-hydroxytryptamine receptor 2A (Homo sapiens) (UniProt P28223); assay: Agonist activity at human 5-HT2A receptor assessed as intracellular calcium mobilization at 10 uM by FLIPR assay
Outline: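 Multi-well FLIPR Tetra screen at 10 μM for intrinsic activity at human 5-HT2A receptor. Read-out is receptor-mediated mobilization of internal calcium, detected with a calcium-sensitive fluorescent dye.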

5-hydroxytryptamine receptor 2A (Homo sapiens), sequence (P28223 whole entry): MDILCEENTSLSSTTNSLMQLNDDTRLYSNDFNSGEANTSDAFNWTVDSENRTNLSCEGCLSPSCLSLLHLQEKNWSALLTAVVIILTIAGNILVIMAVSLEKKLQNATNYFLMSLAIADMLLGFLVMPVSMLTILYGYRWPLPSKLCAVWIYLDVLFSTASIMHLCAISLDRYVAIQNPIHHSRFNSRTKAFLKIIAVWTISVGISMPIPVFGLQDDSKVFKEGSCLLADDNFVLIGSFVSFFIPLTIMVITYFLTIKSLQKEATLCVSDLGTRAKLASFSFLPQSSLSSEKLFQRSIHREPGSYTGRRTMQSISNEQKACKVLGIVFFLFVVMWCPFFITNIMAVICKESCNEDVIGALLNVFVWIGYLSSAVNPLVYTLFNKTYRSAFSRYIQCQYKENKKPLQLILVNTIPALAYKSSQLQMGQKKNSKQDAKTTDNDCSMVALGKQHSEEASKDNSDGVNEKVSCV

SMILES	Ke [1] [nM]	Ke [2] [nM]	Emax [3] [%]
CCC(CC)COc1c(OC)cc2c3c1-c1cc4c(cc1CC3N(C)CC2)OCO4 (centres undefined)	> 10000	806	
C=CCOc1c(OC)cc2c3c1-c1cc4c(cc1CC3N(C)CC2)OCO4 (racemic)	> 10000	70	
CCCCCCOc1c(OC)cc2c3c1-c1cc4c(cc1CC3N(C)CC2)OCO4 (racemic)	> 10000	71	
CCCCCN1CCc2cc(OC)c(OC)c3c2C1Cc1cc2c(cc1-3)OCO2 (racemic)	720	> 10000	
CCCCCOc1cc2c3c(c1OC)-c1cc4c(cc1CC3N(C)CC2)OCO4 (racemic)	449	> 10000	
CCCCN1CCc2cc(OC)c(OC)c3c2C1Cc1cc2c(cc1-3)OCO2 (racemic)	210	> 10000	
CCCCOc1cc2c3c(c1OC)-c1cc4c(cc1CC3N(C)CC2)OCO4 (racemic)	234	943	
CCCN1CCc2cc(OC)c(OC)c3c2C1Cc1cc2c(cc1-3)OCO2 (racemic)	38	> 10000	
CCCOc1cc2c3c(c1OC)-c1cc4c(cc1CC3N(C)CC2)OCO4 (racemic)	133	389	
CCN1CCc2cc(OC)c(OC)c3c2C1Cc1cc2c(cc1-3)OCO2 (racemic)	26		
CCOc1cc2c3c(c1OC)-c1cc4c(cc1CC3N(C)CC2)OCO4 (racemic)	52	378	
COc1c(Br)c2c3c(c1OC)-c1c(Br)c4c(c(Br)c1CC3N(C)CC2)OCO4 (racemic)	> 10000	43	
COc1c(Br)c2c3c(c1OC)-c1cc4c(cc1CC3N(C)CC2)OCO4 (racemic)	> 10000	53	
COc1c(OCC2CC2)cc2c3c1-c1cc4c(cc1CC3N(C)CC2)OCO4 (racemic)	195	484	
COc1c(OCc2ccccc2)cc2c3c1-c1cc4c(cc1CC3N(C)CC2)OCO4 (racemic)	1920	154	
COc1cc2c3c(c1OC)-c1cc4c(cc1CC3N(C)CC2)OCO4 (racemic)	36		
COc1cc2c3c(c1OC)-c1cc4c(cc1CC3N(CC1CC1)CC2)OCO4 (racemic)	319	> 10000	
COc1cc2c3c(c1OCC(C)C)-c1cc4c(cc1CC3N(C)CC2)OCO4 (racemic)	> 10000	367	
COc1cc2c3c(c1OCC1CCC1)-c1cc4c(cc1CC3N(C)CC2)OCO4 (racemic)	> 10000		25
COc1cc2c3c(c1OCC1CCCC1)-c1cc4c(cc1CC3N(C)CC2)OCO4 (racemic)	> 10000		35
COc1cc2c3c(c1OCC1CCCCC1)-c1cc4c(cc1CC3N(C)CC2)OCO4 (racemic)	> 10000	1720	
COc1cc2c3c(c1OCCC(C)C)-c1cc4c(cc1CC3N(C)CC2)OCO4 (racemic)	> 10000		19
COc1cc2c3c(c1OCCCO)-c1cc4c(cc1CC3N(C)CC2)OCO4 (racemic)	> 10000	708	
